In article PMC5199138 (Cancer chemotherapy and pharmacology, 2016):
Entries after “also recorded” stand apart in the source; their conditions may differ.

Experiments:
[1] = tested on: patients with advanced solid tumors; experiment: Phase I trial, daily schedule; assay type: in vivo
[2] = tested on: patients with advanced solid tumors; experiment: Phase I trial, weekly schedule; assay type: in vivo
[3] = Plasma and urine pharmacokinetics; assay type: in vivo, human; details: for AUC(0-t) / Cmax / AUC(0-inf) / half-life: human, plasma, intravenous
Top1 [4] = biological target: T1, Top1 (Homo sapiens, UniProt P11387); experiment: Top1 levels in paired tumor biopsies; assay type: in vivo; details: of the 8 patients on the daily schedule
T1 sequence (P11387 1-765): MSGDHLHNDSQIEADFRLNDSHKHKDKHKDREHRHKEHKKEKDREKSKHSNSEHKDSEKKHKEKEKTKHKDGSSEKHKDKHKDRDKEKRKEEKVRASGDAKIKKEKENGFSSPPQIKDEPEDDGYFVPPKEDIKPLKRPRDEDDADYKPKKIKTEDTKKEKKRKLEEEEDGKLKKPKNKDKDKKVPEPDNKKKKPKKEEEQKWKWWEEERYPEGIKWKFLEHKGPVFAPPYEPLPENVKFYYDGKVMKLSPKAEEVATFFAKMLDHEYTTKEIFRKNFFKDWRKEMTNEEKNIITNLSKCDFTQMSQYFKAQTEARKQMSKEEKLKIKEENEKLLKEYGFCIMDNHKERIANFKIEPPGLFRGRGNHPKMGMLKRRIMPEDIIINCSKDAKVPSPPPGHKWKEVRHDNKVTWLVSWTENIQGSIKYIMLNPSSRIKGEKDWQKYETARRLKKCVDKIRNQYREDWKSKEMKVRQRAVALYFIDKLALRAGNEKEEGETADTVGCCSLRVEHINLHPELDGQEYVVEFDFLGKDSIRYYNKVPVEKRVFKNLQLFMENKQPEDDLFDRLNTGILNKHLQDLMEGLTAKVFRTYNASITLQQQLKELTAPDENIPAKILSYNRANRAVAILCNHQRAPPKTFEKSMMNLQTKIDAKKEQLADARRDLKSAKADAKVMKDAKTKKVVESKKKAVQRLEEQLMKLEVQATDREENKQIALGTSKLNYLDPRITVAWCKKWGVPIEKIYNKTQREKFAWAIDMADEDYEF
In short: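 Daily schedule: tumor biopsies taken at baseline and 2–4 h after infusion start on cycle 1 day 3. Top1 quantified by validated immunofluorescence assay (pg/μg protein). Pre-dose value had to exceed twice the LLQ to allow detection of a 50% reduction. Reported as percent change from baseline for each patient.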

Top1 [5] = biological target: T1, Top1; experiment: Top1 levels in PBMCs; assay type: in vivo
In short: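 PBMCs collected in the daily trial before dosing and 4 h after infusion start on cycle 1 days 1 and 3. Top1 measured by validated immunofluorescence assay, expressed as pg/10^7 cells. Reportable only if pre-dose Top1 exceeded twice the LLQ; samples also had to pass assay QC. Result given as percent change from baseline per patient.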

γH2AX = γH2AX in hair follicles; assay type: in vivo, human; details: 4 patients, daily trial, 4-6 h post-infusion vs pre-infusion; p=0.027, 1-sided
[6] = cited from earlier work
[7] = weekly trial, Total (N=21), all dose levels, SD of geometric mean in parenthesis
[8] = weekly trial, W1, 60 mg/m^2 over 3 h, N=6, SD of geometric mean in parenthesis
[9] = weekly trial, W2, 90 mg/m^2 over 3 h, N=8, SD of geometric mean in parenthesis
[10] = weekly trial, W3, 135 mg/m^2 over 3 h, N=7, SD of geometric mean in parenthesis

In the case of `COc1cc2c3c(n(CCCN4CCOCC4)c(=O)c2cc1OC)-c1cc2c(cc1C3=O)OCO2` [indotecan], the “Maximum tolerated dose (MTD)” value ([1]; daily for 5 days in 28-day cycles, iv over 1 h) is reported as 60 mg/m^2/day, the “Objective response (RECIST)” value ([1]; daily schedule, 21 patients) is reported as “No objective responses were observed on either schedule; also recorded: no patient on either schedule had an objective response” and the Principal toxicity ([1]; in vivo) is reported as “myelosuppression”. For the same molecule, the “Maximum tolerated dose (MTD)” value ([2]; days 1, 8, 15 in 28-day cycles, iv over 3 h) was 90 mg/m^2, the Principal toxicity ([2]; in vivo) was “myelosuppression” and the “Objective response (RECIST)” value ([2]; weekly schedule, 21 patients) was “No objective responses were observed on either schedule; also recorded: no patient on either schedule had an objective response”. The “Renal excretion 0–24 h” value ([3]; daily trial, D1, 2.5 mg/m^2 over 1 h, N=1) was 0.49% dose, the “Renal excretion 0–24 h” value ([3]; daily trial, D2, 5 mg/m^2 over 1 h, N=3, SD of geometric mean in parenthesis) was 0.48% (0.21%) % dose and the “Renal excretion 0–24 h” value ([3]; daily trial, D3, 10 mg/m^2 over 1 h, N=1) was 0.36% dose. The “Renal excretion 0–24 h” value ([3]; daily trial, D4, 20 mg/m^2 over 1 h, N=1) was 0.26% dose, the “Renal excretion 0–24 h” value ([3]; daily trial, D5a, 60 mg/m^2 over 1 h, N=6, SD of geometric mean in parenthesis) was 0.18% (0.17%) % dose and the “Renal excretion 0–24 h” value ([3]; daily trial, D6, 80 mg/m^2 over 1 h, N=3, SD of geometric mean in parenthesis) was 0.26% (0.03%) % dose. The “Renal excretion 0–24 h” value ([3]; daily trial, Total (N=20), all dose levels, SD of geometric mean in parenthesis) was 0.24% (0.17%) % dose, the “Clearance as share of human hepatic blood flow” value ([3]; hepatic blood flow from ref 15) was “approximately 2%” and the AUC(0-t) ([3]; 2.5 mg/m2, AUC0–24, daily trial, D1, 2.5 mg/m^2 over 1 h, N=1) was 547 ng·h/mL. For the same molecule, the Cmax ([3]; 2.5 mg/m2, Cmax, daily trial, D1, 2.5 mg/m^2 over 1 h, N=1) was 94.3 ng/mL, the AUC(0-t) ([3]; 5 mg/m2, AUC0–24, daily trial, D2, 5 mg/m^2 over 1 h, N=3, SD of geometric mean in parenthesis) was 1450 ng·h/mL and the Cmax ([3]; 5 mg/m2, Cmax, daily trial, D2, 5 mg/m^2 over 1 h, N=3, SD of geometric mean in parenthesis) was 191 ng/mL. The AUC(0-inf) ([3]; 60 mg/m2) was 56400 ng·h/mL, the AUC(0-t) ([3]; 60 mg/m2, AUC0–24, daily trial, D5a, 60 mg/m^2 over 1 h, N=6, SD of geometric mean in parenthesis) was 12800 ng·h/mL and the AUC(0-t) ([3]; 60 mg/m2, AUC0–24, weekly trial, W1, 60 mg/m^2 over 3 h, N=6, SD of geometric mean in parenthesis) was 13700 ng·h/mL. For the same molecule, the Cmax ([3]; 60 mg/m2, Cmax, daily trial, D5a, 60 mg/m^2 over 1 h, N=6, SD of geometric mean in parenthesis) was 1610 ng/mL, the Cmax ([3]; 60 mg/m2, Cmax, weekly trial, W1, 60 mg/m^2 over 3 h, N=6, SD of geometric mean in parenthesis) was 1270 ng/mL and the half-life ([3]; 60 mg/m2, t1/2, weekly trial, W1, 60 mg/m^2 over 3 h, N=6, SD of geometric mean in parenthesis) was 89 h. It also gave an AUC(0-t) ([3]; 80 mg/m2, AUC0–24, daily trial, D6, 80 mg/m^2 over 1 h, N=3, SD of geometric mean in parenthesis) of 14700 ng·h/mL, a Cmax ([3]; 80 mg/m2, Cmax, daily trial, D6, 80 mg/m^2 over 1 h, N=3, SD of geometric mean in parenthesis) of 1650 ng/mL and an AUC(0-inf) ([3]; 90 mg/m2) of 88600 ng·h/mL. It also gave an AUC(0-t) ([3]; 90 mg/m2, AUC0–24, weekly trial, W2, 90 mg/m^2 over 3 h, N=8, SD of geometric mean in parenthesis) of 18700 ng·h/mL, a Cmax ([3]; 90 mg/m2, Cmax, weekly trial, W2, 90 mg/m^2 over 3 h, N=8, SD of geometric mean in parenthesis) of 1690 ng/mL and a half-life ([3]; 90 mg/m2, t1/2, weekly trial, W2, 90 mg/m^2 over 3 h, N=8, SD of geometric mean in parenthesis) of 74 h. The AUC(0-inf) ([3]; 135 mg/m2) was 70800 ng·h/mL, the AUC(0-t) ([3]; 135 mg/m2, AUC0–24, weekly trial, W3, 135 mg/m^2 over 3 h, N=7, SD of geometric mean in parenthesis) was 21500 ng·h/mL and the Cmax ([3]; 135 mg/m2, Cmax, weekly trial, W3, 135 mg/m^2 over 3 h, N=7, SD of geometric mean in parenthesis) was 1930 ng/mL. For the same molecule, the half-life ([3]; 135 mg/m2, t1/2, weekly trial, W3, 135 mg/m^2 over 3 h, N=7, SD of geometric mean in parenthesis) was 50 h, the “Inter-patient variability, coefficient of variation in drug clearance” value ([3]; in vivo) was 58% and the Clearance ([3]; patients) was 1 L/h/m^2. For the same molecule, the CL [3, 7] was 1.27 (0.74) L/h/m^2, the “Renal excretion 0–24 h” value [3, 7] was 0.19% (0.13%) % dose and the Vss [3, 7] was 109 (69) L/m^2. For the same molecule, the CL [3, 8] was 1.06 (0.34) L/h/m^2, the “Renal excretion 0–24 h” value [3, 8] was 0.21% (0.08%) % dose and the Vss [3, 8] was 116 (121) L/m^2. The CL [3, 9] was 1.02 (0.73) L/h/m^2, the “Renal excretion 0–24 h” value [3, 9] was 0.15% (0.13%) % dose and the Vss [3, 9] was 99.3 (32.6) L/m^2. For the same molecule, the CL [3, 10] was 1.91 (0.73) L/h/m^2, the “Renal excretion 0–24 h” value [3, 10] was 0.22% (0.16%) % dose and the Vss [3, 10] was 114 (39) L/m^2. For the same molecule, the “Number of patients with significant Top1 decreases in post-treatment biopsies” value (Top1 [4]) was 3, the “Effects of treatment on PBMC Top1 levels” value (Top1 [5]; DL-D2 through DL-D6, 4 h after start of infusion, cycle 1 days 1 and 3) was “inconclusive” and the “Decrease in PBMC Top1 level” value (Top1 [5]; patients #0003 and #0015, post-dose vs baseline) was greater than 70%. For the same molecule, the “γH2AX formation in hair bulbs” value (γH2AX) was “induced significant DNA damage” and the “Drug in the unbound state (protein binding)” value [6] was “approximately 2%”.
